Laboratory results as given in ChEMBL document CHEMBL5058577, “EUbOPEN Chemogenomics Library 2 (Multiplex)” (2022).

System: HEK-293T
Experiment: Multiplex assay against HEK293T
Assay type: toxicity, cell-based
Settings: human
In short: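 Tubulin, mitochondrial-mass and membrane-permeability phenotypes are per cents of healthy-nucleus cells. Cells were gated by CellPathfinder machine learning into Hoechst high-intensity objects or normal cells, normal cells into healthy, pyknosed or fragmented nuclei, and pyknosed cells into mitotic or apoptotic. Before that, live cells stained at seeding with Hoechst33342, BioTracker Green Microtubule Cytoskeleton Dye, MitoTracker Red and Annexin V Alexa Fluor 680 were imaged on a CQ1 microscope at 37°C and 5% CO2 after compound addition.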

[1] = 12 h, 1 µM, compound concentration 1 uM, replicate 1
[2] = 12 h, 1 µM, compound concentration 1 uM, replicate 2
[3] = 12 h, 10 µM, compound concentration 10 uM, replicate 1
[4] = 12 h, 10 µM, compound concentration 10 uM, replicate 2
[5] = 24 h, 1 µM, compound concentration 1 uM, replicate 1
[6] = 24 h, 1 µM, compound concentration 1 uM, replicate 2
[7] = 24 h, 10 µM, compound concentration 10 uM, replicate 1
[8] = 24 h, 10 µM, compound concentration 10 uM, replicate 2
[9] = 48 h, 1 µM, compound concentration 1 uM, replicate 1
[10] = 48 h, 1 µM, compound concentration 1 uM, replicate 2
[11] = 48 h, 10 µM, compound concentration 10 uM, replicate 1
[12] = 48 h, 10 µM, compound concentration 10 uM, replicate 2

Nc1nc(CC(=O)Nc2ccc(CCNC[C@H](O)c3ccccc3)cc2)cs1 [MIRABEGRON]
Population Apoptotic (%) [1]: 22%
Population Fragmented Nuclei (%) [1]: 5%
Population Healthy Nuclei (%) [1]: 84%
Population Hoechst High Intensity Objects (%) [1]: 5%
Population Membrane Permeable-Phenotype (%) [1]: 0%
Population Mitochondria Different-Phenotype (%) [1]: 45%
Population Mitotic Cells (%) [1]: 77%
Population Normal (%) [1]: 94%
Population Pyknosed Nuclei (%) [1]: 10%
Population Tubulin-Different-Phenotype (%) [1]: 19%
Total Cell Count [1]: 455
Population Apoptotic (%) [2]: 55%
Population Fragmented Nuclei (%) [2]: 8%
Population Healthy Nuclei (%) [2]: 80%
Population Mitochondria Different-Phenotype (%) [2]: 56%
Population Mitotic Cells (%) [2]: 44%
Population Pyknosed Nuclei (%) [2]: 11%
Total Cell Count [2]: 332
Population Apoptotic (%) [3]: 32%
Population Fragmented Nuclei (%) [3]: 5%
Population Healthy Nuclei (%) [3]: 77%
Population Hoechst High Intensity Objects (%) [3]: 7%
Population Membrane Permeable-Phenotype (%) [3]: 0%
Population Mitochondria Different-Phenotype (%) [3]: 51%
Population Mitotic Cells (%) [3]: 67%
Population Normal (%) [3]: 92%
Population Pyknosed Nuclei (%) [3]: 17%
Population Tubulin-Different-Phenotype (%) [3]: 41%
Total Cell Count [3]: 423
Population Apoptotic (%) [4]: 44%
Population Fragmented Nuclei (%) [4]: 11%
Population Healthy Nuclei (%) [4]: 74%
Population Hoechst High Intensity Objects (%) [4]: 8%
Population Mitochondria Different-Phenotype (%) [4]: 64%
Population Mitotic Cells (%) [4]: 56%
Population Normal (%) [4]: 91%
Population Pyknosed Nuclei (%) [4]: 14%
Population Tubulin-Different-Phenotype (%) [4]: 29%
Total Cell Count [4]: 388
Population Apoptotic (%) [5]: 28%
Population Fragmented Nuclei (%) [5]: 10%
Population Healthy Nuclei (%) [5]: 80%
Population Hoechst High Intensity Objects (%) [5]: 2%
Population Membrane Permeable-Phenotype (%) [5]: 0%
Population Mitochondria Different-Phenotype (%) [5]: 30%
Population Mitotic Cells (%) [5]: 71%
Population Normal (%) [5]: 97%
Population Pyknosed Nuclei (%) [5]: 9%
Population Tubulin-Different-Phenotype (%) [5]: 14%
Total Cell Count [5]: 635
Population Apoptotic (%) [6]: 27%
Population Fragmented Nuclei (%) [6]: 8%
Population Healthy Nuclei (%) [6]: 83%
Population Hoechst High Intensity Objects (%) [6]: 3%
Population Mitochondria Different-Phenotype (%) [6]: 41%
Population Mitotic Cells (%) [6]: 72%
Population Normal (%) [6]: 96%
Population Pyknosed Nuclei (%) [6]: 7%
Population Tubulin-Different-Phenotype (%) [6]: 13%
Total Cell Count [6]: 390
Population Apoptotic (%) [7]: 31%
Population Fragmented Nuclei (%) [7]: 8%
Population Healthy Nuclei (%) [7]: 77%
Population Hoechst High Intensity Objects (%) [7]: 4%
Population Membrane Permeable-Phenotype (%) [7]: 0%
Population Mitochondria Different-Phenotype (%) [7]: 32%
Population Mitotic Cells (%) [7]: 68%
Population Normal (%) [7]: 95%
Population Pyknosed Nuclei (%) [7]: 13%
Population Tubulin-Different-Phenotype (%) [7]: 23%
Total Cell Count [7]: 552
Population Apoptotic (%) [8]: 35%
Population Fragmented Nuclei (%) [8]: 9%
Population Healthy Nuclei (%) [8]: 82%
Population Hoechst High Intensity Objects (%) [8]: 5%
Population Mitochondria Different-Phenotype (%) [8]: 49%
Population Mitotic Cells (%) [8]: 64%
Population Normal (%) [8]: 94%
Population Pyknosed Nuclei (%) [8]: 7%
Total Cell Count [8]: 524
Population Apoptotic (%) [9]: 18%
Population Fragmented Nuclei (%) [9]: 13%
Population Healthy Nuclei (%) [9]: 80%
Population Hoechst High Intensity Objects (%) [9]: 1%
Population Membrane Permeable-Phenotype (%) [9]: 1%
Population Mitochondria Different-Phenotype (%) [9]: 14%
Population Mitotic Cells (%) [9]: 81%
Population Normal (%) [9]: 98%
Population Pyknosed Nuclei (%) [9]: 5%
Population Tubulin-Different-Phenotype (%) [9]: 10%
Total Cell Count [9]: 1141
Population Apoptotic (%) [10]: 28%
Population Fragmented Nuclei (%) [10]: 17%
Population Healthy Nuclei (%) [10]: 76%
Population Hoechst High Intensity Objects (%) [10]: 0%
Population Mitochondria Different-Phenotype (%) [10]: 21%
Population Mitotic Cells (%) [10]: 71%
Population Normal (%) [10]: 99%
Total Cell Count [10]: 662
Population Apoptotic (%) [11]: 26%
Population Fragmented Nuclei (%) [11]: 12%
Population Healthy Nuclei (%) [11]: 78%
Population Hoechst High Intensity Objects (%) [11]: 3%
Population Membrane Permeable-Phenotype (%) [11]: 0%
Population Mitochondria Different-Phenotype (%) [11]: 25%
Population Mitotic Cells (%) [11]: 73%
Population Normal (%) [11]: 96%
Population Pyknosed Nuclei (%) [11]: 8%
Population Tubulin-Different-Phenotype (%) [11]: 16%
Total Cell Count [11]: 818
Population Apoptotic (%) [12]: 28%
Population Healthy Nuclei (%) [12]: 80%
Population Hoechst High Intensity Objects (%) [12]: 2%
Population Mitochondria Different-Phenotype (%) [12]: 30%
Population Mitotic Cells (%) [12]: 71%
Population Normal (%) [12]: 97%
Population Pyknosed Nuclei (%) [12]: 6%
Population Tubulin-Different-Phenotype (%) [12]: 15%
Total Cell Count [12]: 750

COc1ccc2c(c1OCc1ccccc1)C[C@@H](C(=O)O)N(C(=O)C(c1ccccc1)c1ccccc1)C2 [OLODANRIGAN]
Population Apoptotic (%) [1]: 39%
Population Fragmented Nuclei (%) [1]: 6%
Population Healthy Nuclei (%) [1]: 82%
Population Hoechst High Intensity Objects (%) [1]: 7%
Population Membrane Permeable-Phenotype (%) [1]: 0%
Population Mitochondria Different-Phenotype (%) [1]: 44%
Population Mitotic Cells (%) [1]: 60%
Population Normal (%) [1]: 92%
Population Pyknosed Nuclei (%) [1]: 11%
Population Tubulin-Different-Phenotype (%) [1]: 21%
Total Cell Count [1]: 419
Population Apoptotic (%) [2]: 43%
Population Fragmented Nuclei (%) [2]: 7%
Population Healthy Nuclei (%) [2]: 81%
Population Mitochondria Different-Phenotype (%) [2]: 48%
Population Mitotic Cells (%) [2]: 56%
Population Pyknosed Nuclei (%) [2]: 10%
Population Tubulin-Different-Phenotype (%) [2]: 17%
Total Cell Count [2]: 409
Population Apoptotic (%) [3]: 45%
Population Fragmented Nuclei (%) [3]: 6%
Population Healthy Nuclei (%) [3]: 81%
Population Hoechst High Intensity Objects (%) [3]: 6%
Population Membrane Permeable-Phenotype (%) [3]: 0%
Population Mitochondria Different-Phenotype (%) [3]: 42%
Population Mitotic Cells (%) [3]: 54%
Population Normal (%) [3]: 93%
Population Pyknosed Nuclei (%) [3]: 12%
Population Tubulin-Different-Phenotype (%) [3]: 35%
Total Cell Count [3]: 389
Population Apoptotic (%) [4]: 44%
Population Fragmented Nuclei (%) [4]: 4%
Population Healthy Nuclei (%) [4]: 83%
Population Hoechst High Intensity Objects (%) [4]: 3%
Population Mitochondria Different-Phenotype (%) [4]: 58%
Population Mitotic Cells (%) [4]: 55%
Population Normal (%) [4]: 96%
Population Tubulin-Different-Phenotype (%) [4]: 27%
Total Cell Count [4]: 368
Population Apoptotic (%) [5]: 46%
Population Fragmented Nuclei (%) [5]: 11%
Population Healthy Nuclei (%) [5]: 78%
Population Hoechst High Intensity Objects (%) [5]: 3%
Population Membrane Permeable-Phenotype (%) [5]: 0%
Population Mitochondria Different-Phenotype (%) [5]: 24%
Population Mitotic Cells (%) [5]: 53%
Population Normal (%) [5]: 96%
Population Pyknosed Nuclei (%) [5]: 10%
Population Tubulin-Different-Phenotype (%) [5]: 15%
Total Cell Count [5]: 614
Population Apoptotic (%) [6]: 19%
Population Fragmented Nuclei (%) [6]: 10%
Population Healthy Nuclei (%) [6]: 81%
Population Hoechst High Intensity Objects (%) [6]: 6%
Population Membrane Permeable-Phenotype (%) [6]: 1%
Population Mitochondria Different-Phenotype (%) [6]: 30%
Population Mitotic Cells (%) [6]: 80%
Population Normal (%) [6]: 93%
Population Pyknosed Nuclei (%) [6]: 8%
Population Tubulin-Different-Phenotype (%) [6]: 14%
Total Cell Count [6]: 521
Population Apoptotic (%) [7]: 40%
Population Fragmented Nuclei (%) [7]: 7%
Population Healthy Nuclei (%) [7]: 78%
Population Hoechst High Intensity Objects (%) [7]: 6%
Population Membrane Permeable-Phenotype (%) [7]: 0%
Population Mitochondria Different-Phenotype (%) [7]: 34%
Population Mitotic Cells (%) [7]: 59%
Population Normal (%) [7]: 93%
Population Pyknosed Nuclei (%) [7]: 13%
Population Tubulin-Different-Phenotype (%) [7]: 32%
Total Cell Count [7]: 456
Population Apoptotic (%) [8]: 43%
Population Fragmented Nuclei (%) [8]: 10%
Population Healthy Nuclei (%) [8]: 79%
Population Mitochondria Different-Phenotype (%) [8]: 57%
Population Mitotic Cells (%) [8]: 56%
Population Pyknosed Nuclei (%) [8]: 9%
Population Tubulin-Different-Phenotype (%) [8]: 28%
Total Cell Count [8]: 414
Population Apoptotic (%) [9]: 26%
Population Fragmented Nuclei (%) [9]: 13%
Population Healthy Nuclei (%) [9]: 80%
Population Hoechst High Intensity Objects (%) [9]: 2%
Population Membrane Permeable-Phenotype (%) [9]: 0%
Population Mitochondria Different-Phenotype (%) [9]: 15%
Population Mitotic Cells (%) [9]: 73%
Population Normal (%) [9]: 97%
Population Pyknosed Nuclei (%) [9]: 5%
Population Tubulin-Different-Phenotype (%) [9]: 11%
Total Cell Count [9]: 1083
Population Apoptotic (%) [10]: 22%
Population Fragmented Nuclei (%) [10]: 15%
Population Healthy Nuclei (%) [10]: 79%
Population Mitochondria Different-Phenotype (%) [10]: 18%
Population Mitotic Cells (%) [10]: 77%
Population Tubulin-Different-Phenotype (%) [10]: 10%
Total Cell Count [10]: 818
Population Apoptotic (%) [11]: 32%
Population Fragmented Nuclei (%) [11]: 12%
Population Healthy Nuclei (%) [11]: 78%
Population Hoechst High Intensity Objects (%) [11]: 5%
Population Membrane Permeable-Phenotype (%) [11]: 0%
Population Mitochondria Different-Phenotype (%) [11]: 22%
Population Mitotic Cells (%) [11]: 67%
Population Normal (%) [11]: 94%
Population Pyknosed Nuclei (%) [11]: 8%
Population Tubulin-Different-Phenotype (%) [11]: 15%
Total Cell Count [11]: 659
Population Apoptotic (%) [12]: 39%
Population Healthy Nuclei (%) [12]: 80%
Population Hoechst High Intensity Objects (%) [12]: 6%
Population Mitochondria Different-Phenotype (%) [12]: 32%
Population Mitotic Cells (%) [12]: 60%
Population Normal (%) [12]: 93%
Population Pyknosed Nuclei (%) [12]: 7%
Population Tubulin-Different-Phenotype (%) [12]: 18%
Total Cell Count [12]: 534
